This passage reports IC50 and Activity results from ChEMBL document CHEMBL1139362, “Discovery of human macrophage migration inhibitory factor (MIF)-CD74 antagonists via virtual screening” (J Med Chem, 2009).

In assay [1] the target is T1, MIF/CD74 (Macrophage migration inhibitory factor and HLA-DR antigens-associated invariant chain) (Homo sapiens, UniProt P04233+P14174).
T1 sequence (P14174 whole entry): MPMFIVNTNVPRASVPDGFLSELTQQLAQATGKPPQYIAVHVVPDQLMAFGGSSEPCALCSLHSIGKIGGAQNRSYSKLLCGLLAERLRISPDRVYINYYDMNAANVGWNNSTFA
T1 sequence (P04233 whole entry): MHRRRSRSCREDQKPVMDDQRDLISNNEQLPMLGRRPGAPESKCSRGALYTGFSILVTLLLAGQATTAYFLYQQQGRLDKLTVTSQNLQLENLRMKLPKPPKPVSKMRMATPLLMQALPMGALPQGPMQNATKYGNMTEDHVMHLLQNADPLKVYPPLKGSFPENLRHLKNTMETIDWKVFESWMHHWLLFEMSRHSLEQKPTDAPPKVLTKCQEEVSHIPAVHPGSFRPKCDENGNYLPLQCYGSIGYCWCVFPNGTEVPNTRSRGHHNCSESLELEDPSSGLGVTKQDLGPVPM
The assay can be described thus: (§1) Inhibition of human MIF-CD74 binding. The format is protein assay. The method, boiled down:
(§2)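 Compounds pre-incubated 30 min at room temperature with biotinylated recombinant human MIF (2 ng/µl), then added to wells overnight at 4 °C. Bound MIF detected with streptavidin-alkaline phosphatase and p-nitrophenyl phosphate, A405 expressed as percent of MIF-alone wells. 10–12 concentrations spanning ~500-fold; at least three independent assays.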

Assay [2] addresses T2, Macrophage migration inhibitory factor (Homo sapiens, UniProt P14174).
T2 sequence (P14174 whole entry): T1 sequence (P14174 whole entry)
The experiment in a line: (§3) Inhibition of human recombinant MIF tautomerase.

Assay [3] has as its target T3, MIF/CD74 (Macrophage migration inhibitory factor and HLA-DR antigens-associated invariant chain) (Homo sapiens) (UniProt P14174+P04233). The description is as §1. The format is protein assay. The method, boiled down:
as §2

Assay [4] addresses T4, Macrophage migration inhibitory factor (Homo sapiens) (UniProt P14174).
T4 sequence (whole entry): T1 sequence (P14174 whole entry)
The assay is described as §3.

Assay [5] deals with T3, MIF/CD74 (Macrophage migration inhibitory factor and HLA-DR antigens-associated invariant chain) (Homo sapiens). The assay can be described thus: Inhibition of human MIF-CD74 binding at 10 uM. The format is protein assay. Details: scale not given: the % may be the effect or the level left.
Assay [6] addresses T4, Macrophage migration inhibitory factor (Homo sapiens). The experiment in a line: Inhibition of human recombinant MIF tautomerase at 10 uM. Also on record: scale not given: the % may be the effect or the level left.

Molecules are shown by their SMILES. pIC50: −log10 of the molar value. The source made the active and inactive calls. The rule behind the calls is not given here.

Usually pIC50 stands for −log10 of the IC50, conventionally taken in molar units. On to `Oc1c(C(Nc2cccc(F)c2)c2ccccn2)ccc2cccnc12` (stereo not given), for which the figures for the pIC50 in assay [1] and in assay [2] were 5.60 and 3.28, respectively. In the case of `OCc1nc2ccccc2n1Cc1ccc2ccccc2c1`, the outcome in assay [3] was inactive. On the same count and under the same terms, for `CC(=O)Nc1cccc2ccc(-c3cnc4ccccc4c3)nc12` the value was “inactive”.

For the compound `CCOc1cc(/C=C2\Oc3cc(O)ccc3C2=O)ccc1O`, in assay [3], the outcome was inactive. `O=C(O)COc1ccc2occ(C(=O)c3ccccc3)c2c1`: the values for the negative logarithm of the IC50 (pIC50) in assay [1] and in assay [2] were 2.82 and 3.01, respectively. Regarding `COC(=O)C[C@H]1CC(c2ccc(O)cc2)=NO1` (racemic), the result in assay [4] was inactive. In assay [5], this compound gave an Activity of 40%. For the compound `O=c1[nH]nc(-c2cccs2)cc1Cc1ccc(Cl)c(Cl)c1`, the pIC50 is 3.60 in assay [1] and 3.37 in assay [2]. For the compound `O=C(O)c1cccc(-c2cc[nH]n2)c1`, the pIC50 in assay [1] was 4.82. Further, the Activity in assay [6] came out at 30%.

Consider `Cc1cc(C)c2ccc(C3=C(O)c4ccccc4C3=O)nc2c1O`, for which, in assay [3], the result was inactive.

`O=C(c1cc2ccccc2o1)N1CCc2ccccc21`: the negative-log IC50 (pIC50) in assay [1] is 5.40. Turning to `O=C(O)c1cccc(-n2ccnc2)c1`, the result in assay [3] was inactive. With `O=c1oc2c(O)c(O)ccc2cc1-c1nc2ccccc2s1`, in assay [3], the result was inactive.

The compound `CC(=O)Oc1ccc2nc(-c3cc4ccccc4o3)oc(=O)c2c1` gave a negative logarithm of the IC50 (pIC50) in assay [1] of 5.60. With `O=C(O)c1cc(-n2cnnc2)ccc1Cl`, in assay [1], the negative-log IC50 (pIC50) is 3.60. Moreover, the outcome in assay [4] was inactive. Take `N#C/C(=C\c1ccc(-c2ccccc2)cc1)c1ccccn1`: in assay [3], the outcome was inactive. Take `Oc1csc(Cc2nc(-c3ccc(-c4ccccc4)cc3)cs2)n1`: the negative-log IC50 (pIC50) was 4.19 in assay [1] and 3.52 in assay [2]. Take `Cc1ccc(-n2cnc3ccccc3c2=O)cc1Cl`: the outcome in assay [3] was inactive.

For `CC(C)(C)OC(=O)C[C@H]1CC(c2ccc(O)c(F)c2)=NO1` (racemic), in assay [2], the pIC50 is 6.26. With `CC(OC(=O)c1ccc(-c2ccc(O)cc2)cc1)C(=O)NCc1ccccc1` (stereo not given), the result in assay [3] was inactive. On the same count and under the same terms, for `O=c1c2ccc(F)cc2sn1-c1ccc(Cl)cc1` the value was “inactive”. Regarding `O=C(Nc1cccc2ccccc12)C(=O)c1c[nH]c2ccccc12`, the outcome in assay [3] was inactive. For `O=C(O)c1cc(-n2cnnn2)ccc1O`, the pIC50 in assay [1] is 3.26. Also, the result in assay [4] was inactive.

In the case of `Ic1cc(-c2ccccc2)ncn1`, in assay [3], the result was inactive. Turning to `Oc1ccc(/C=C/c2ccc3cccc(O)c3n2)cc1`, the pIC50 in assay [1] was 5.10. In assay [6], the Activity was determined as 40%. In assay [1], `Oc1ccc2c(c1)oc1ccccc12` showed a pIC50 of 3.05. Also, the Activity in assay [6] came out at 38%.
